Consider three molecules from ChEMBL document CHEMBL2021777 (J Med Chem, 2012).

Some results are limits rather than exact numbers.

The target of data set [1] is Neuronal acetylcholine receptor; alpha4/beta2 (Rattus norvegicus, UniProt P09483+P12390). In words: Displacement of [3H] epibatidine from rat alpha4beta2 nAChR by beta scintillation counting. It is filed as protein-complex assay. (In general: Displacement assays read how much labelled ligand stays bound in the presence of the test substance.)
Neuronal acetylcholine receptor; alpha4/beta2 (Rattus norvegicus, UniProt P09483+P12390), sequence (P09483 whole entry): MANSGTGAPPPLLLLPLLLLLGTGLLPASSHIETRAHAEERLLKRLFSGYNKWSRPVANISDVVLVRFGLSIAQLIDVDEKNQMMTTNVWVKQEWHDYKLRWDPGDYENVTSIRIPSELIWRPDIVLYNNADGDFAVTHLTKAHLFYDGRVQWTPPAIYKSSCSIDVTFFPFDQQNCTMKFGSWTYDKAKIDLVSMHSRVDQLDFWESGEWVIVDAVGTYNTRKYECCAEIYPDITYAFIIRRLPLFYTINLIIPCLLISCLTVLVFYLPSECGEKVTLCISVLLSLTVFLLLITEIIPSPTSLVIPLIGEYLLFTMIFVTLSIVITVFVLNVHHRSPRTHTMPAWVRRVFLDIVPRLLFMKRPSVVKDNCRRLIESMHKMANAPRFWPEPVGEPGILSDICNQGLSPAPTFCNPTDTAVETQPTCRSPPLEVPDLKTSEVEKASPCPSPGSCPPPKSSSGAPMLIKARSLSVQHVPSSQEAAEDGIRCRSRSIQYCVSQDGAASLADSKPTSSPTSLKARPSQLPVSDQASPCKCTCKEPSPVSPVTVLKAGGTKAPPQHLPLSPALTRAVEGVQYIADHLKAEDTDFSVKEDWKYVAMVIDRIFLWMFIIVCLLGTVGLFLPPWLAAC
Neuronal acetylcholine receptor; alpha4/beta2 (Rattus norvegicus, UniProt P09483+P12390), sequence (P12390 whole entry): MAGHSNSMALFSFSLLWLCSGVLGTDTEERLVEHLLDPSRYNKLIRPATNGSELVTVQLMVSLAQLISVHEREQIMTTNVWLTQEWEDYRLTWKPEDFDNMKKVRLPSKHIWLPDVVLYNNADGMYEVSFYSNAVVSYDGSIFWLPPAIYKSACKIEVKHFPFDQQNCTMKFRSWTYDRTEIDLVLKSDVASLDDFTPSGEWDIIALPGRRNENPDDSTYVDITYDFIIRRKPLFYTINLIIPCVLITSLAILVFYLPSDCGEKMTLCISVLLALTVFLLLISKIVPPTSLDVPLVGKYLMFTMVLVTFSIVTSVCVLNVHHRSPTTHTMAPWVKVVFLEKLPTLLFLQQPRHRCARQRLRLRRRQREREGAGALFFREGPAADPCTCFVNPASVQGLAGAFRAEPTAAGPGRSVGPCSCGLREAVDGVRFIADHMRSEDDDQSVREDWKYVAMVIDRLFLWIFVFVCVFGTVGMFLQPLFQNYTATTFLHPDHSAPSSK
Data set [2] addresses T1, Neuronal acetylcholine receptor; alpha4/beta2 (Homo sapiens, UniProt P17787+P43681). In words: Partial agonist activity at human high sensitive alpha4beta2 nAChR expressed in SH-EP1 cells assessed as 86Rb+ ion efflux by flip-plate technique relative to sazetidine-A. It is filed as functional, cell-based. The gist of the method:
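86Rb+ ion flux in SH-EP1 cells stably transfected with separate human α4 and β2 subunit cDNAs, expressing a mixture of high- and low-sensitivity α4β2 nAChRs. Cells kept at low passage (1−26). Efficacy at the HS form extrapolated relative to a reference agonist defined as a 100% full agonist.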

The target of data set [3] is T1, Neuronal acetylcholine receptor; alpha4/beta2. Nature of the data set: Antagonist activity at human high sensitive and low sensitive alpha4beta2 nAChR expressed in SH-EP1 cells assessed as inhibition of carbamylcholine induced 86Rb+ ion efflux preincubated for 10 mins prior to carbamylcholine-induction measured after 5 mins by flip-plate technique relative to control. The class given is functional, cell-based. The gist of the method: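 SH-EP1 human epithelial cells stably transfected with separate human α4 and β2 subunit cDNAs express a mixed population of high-sensitivity (2:3 α4:β2) and low-sensitivity (3:2) α4β2-nAChRs. Cells were kept at low passage (1−26 from frozen stocks). Function was read as 86Rb+ ion flux.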

The target in data set [4] is 5-hydroxytryptamine receptor 1B (Homo sapiens) (UniProt P28222). Nature of the data set: Displacement of [3H][…] from 5-HT1B at 10 uM.
5-hydroxytryptamine receptor 1B (Homo sapiens), sequence (P28222 whole entry): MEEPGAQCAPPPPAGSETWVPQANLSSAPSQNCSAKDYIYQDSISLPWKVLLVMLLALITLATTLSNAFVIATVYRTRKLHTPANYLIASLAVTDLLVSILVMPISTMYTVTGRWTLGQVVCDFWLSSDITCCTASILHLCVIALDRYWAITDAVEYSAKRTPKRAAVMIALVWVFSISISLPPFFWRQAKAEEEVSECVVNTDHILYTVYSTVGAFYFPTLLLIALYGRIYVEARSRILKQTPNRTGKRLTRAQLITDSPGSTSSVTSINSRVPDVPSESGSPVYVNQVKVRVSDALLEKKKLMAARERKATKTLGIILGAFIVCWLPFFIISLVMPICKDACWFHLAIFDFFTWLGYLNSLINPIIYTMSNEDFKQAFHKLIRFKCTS
Data set [5] concerns the target D(1A) dopamine receptor (Homo sapiens) (UniProt P21728). In words: Displacement of [3H][…] from D1 at 10 uM.
The target of data set [6] is D(2) dopamine receptor (Homo sapiens) (UniProt P14416). Nature of the data set: Displacement of [3H]N-methylspiperone from D2 at 10 uM.
D(2) dopamine receptor (Homo sapiens), sequence (P14416 whole entry): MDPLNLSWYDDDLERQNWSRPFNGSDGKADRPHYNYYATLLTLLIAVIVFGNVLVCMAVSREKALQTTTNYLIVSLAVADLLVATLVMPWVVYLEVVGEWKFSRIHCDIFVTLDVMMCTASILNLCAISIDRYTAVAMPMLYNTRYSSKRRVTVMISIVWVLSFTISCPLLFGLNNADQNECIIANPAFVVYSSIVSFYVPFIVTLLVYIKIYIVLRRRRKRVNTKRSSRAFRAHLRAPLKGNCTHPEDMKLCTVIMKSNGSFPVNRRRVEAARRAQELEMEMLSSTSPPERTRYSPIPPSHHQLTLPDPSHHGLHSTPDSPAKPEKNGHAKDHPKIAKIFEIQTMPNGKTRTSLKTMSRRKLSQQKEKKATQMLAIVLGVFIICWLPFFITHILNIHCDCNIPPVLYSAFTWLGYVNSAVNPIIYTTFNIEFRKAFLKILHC
In data set [7] the target is T2, D(4) dopamine receptor (Homo sapiens) (UniProt P21917).
T2 sequence (whole entry): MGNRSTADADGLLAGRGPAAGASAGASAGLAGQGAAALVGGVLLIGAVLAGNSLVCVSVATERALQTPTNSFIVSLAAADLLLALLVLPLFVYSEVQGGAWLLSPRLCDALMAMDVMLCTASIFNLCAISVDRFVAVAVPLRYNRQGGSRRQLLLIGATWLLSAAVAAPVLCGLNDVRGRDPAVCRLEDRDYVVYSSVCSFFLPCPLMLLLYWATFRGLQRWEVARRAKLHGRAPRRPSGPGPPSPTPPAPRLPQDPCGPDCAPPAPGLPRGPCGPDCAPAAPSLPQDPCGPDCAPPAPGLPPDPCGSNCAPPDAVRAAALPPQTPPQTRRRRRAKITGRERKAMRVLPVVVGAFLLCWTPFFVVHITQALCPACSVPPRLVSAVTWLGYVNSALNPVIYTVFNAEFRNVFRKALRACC
Nature of the data set: Displacement of [3H]N-methylspiperone from D4 at 10 uM.

For data set [8], the target named is T3, Alpha-2C adrenergic receptor (Homo sapiens) (UniProt P18825).
T3 sequence (whole entry): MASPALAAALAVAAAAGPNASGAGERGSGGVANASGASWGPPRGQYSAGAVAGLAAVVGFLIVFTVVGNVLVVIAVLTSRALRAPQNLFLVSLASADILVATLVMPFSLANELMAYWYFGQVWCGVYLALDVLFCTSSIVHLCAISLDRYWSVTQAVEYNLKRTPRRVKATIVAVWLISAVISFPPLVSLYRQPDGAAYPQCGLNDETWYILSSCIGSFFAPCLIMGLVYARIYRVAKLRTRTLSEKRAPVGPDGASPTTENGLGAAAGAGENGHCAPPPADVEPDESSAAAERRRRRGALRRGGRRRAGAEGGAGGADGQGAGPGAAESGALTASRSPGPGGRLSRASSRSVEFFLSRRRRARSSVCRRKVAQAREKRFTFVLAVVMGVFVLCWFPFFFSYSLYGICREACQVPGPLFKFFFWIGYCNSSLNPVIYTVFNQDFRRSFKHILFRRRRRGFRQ
In words: Displacement of [3H]Clonidine from alpha2C adrenergic receptor at 10 uM.

Data set [9] has as its target Beta-2 adrenergic receptor (Homo sapiens) (UniProt P07550). In words: Displacement of [125I]Iodopindolol from beta2 adrenergic receptor at 10 uM.
For data set [10], the target named is Histamine H2 receptor (Homo sapiens) (UniProt P25021). In words: Displacement of [3H]Tiotidine from H2 histamine receptor at 10 uM.
Histamine H2 receptor (Homo sapiens), sequence (P25021 whole entry): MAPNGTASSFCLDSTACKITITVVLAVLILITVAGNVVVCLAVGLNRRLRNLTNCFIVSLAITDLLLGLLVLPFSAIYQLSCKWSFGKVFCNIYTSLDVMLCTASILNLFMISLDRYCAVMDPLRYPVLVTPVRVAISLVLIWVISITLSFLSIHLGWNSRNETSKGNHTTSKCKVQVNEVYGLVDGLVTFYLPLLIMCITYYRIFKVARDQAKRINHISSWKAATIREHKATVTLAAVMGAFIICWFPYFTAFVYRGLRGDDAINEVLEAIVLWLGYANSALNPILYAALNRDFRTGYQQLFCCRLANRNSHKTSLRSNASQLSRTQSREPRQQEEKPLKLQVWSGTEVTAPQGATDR
Data set [11] has as its target T4, Muscarinic acetylcholine receptor M4 (Homo sapiens) (UniProt P08173).
T4 sequence (whole entry): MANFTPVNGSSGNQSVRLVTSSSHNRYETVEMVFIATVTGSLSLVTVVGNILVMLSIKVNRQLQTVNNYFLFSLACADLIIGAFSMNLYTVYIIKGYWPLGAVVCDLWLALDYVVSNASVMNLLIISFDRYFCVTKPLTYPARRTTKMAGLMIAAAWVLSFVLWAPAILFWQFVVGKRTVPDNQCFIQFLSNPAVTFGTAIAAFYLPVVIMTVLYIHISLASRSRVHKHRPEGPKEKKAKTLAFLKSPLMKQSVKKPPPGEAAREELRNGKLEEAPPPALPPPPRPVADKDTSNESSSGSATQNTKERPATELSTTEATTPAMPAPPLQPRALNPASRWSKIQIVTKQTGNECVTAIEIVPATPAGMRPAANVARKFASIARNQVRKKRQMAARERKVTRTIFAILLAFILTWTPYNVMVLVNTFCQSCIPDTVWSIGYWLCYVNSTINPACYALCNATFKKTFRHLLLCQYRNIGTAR
Nature of the data set: Displacement of [3H]QNB from M4 receptor at 10 uM.

Data set [12] concerns the target Delta-type opioid receptor (Homo sapiens) (UniProt P41143). In words: Displacement of [3H]DADLE from delta opioid receptor at 10 uM.
The target of data set [13] is Kappa-type opioid receptor (Homo sapiens) (UniProt P41145). In words: Displacement of [3H]U69593 from kappa opioid receptor at 10 uM.
Kappa-type opioid receptor (Homo sapiens), sequence (P41145 whole entry): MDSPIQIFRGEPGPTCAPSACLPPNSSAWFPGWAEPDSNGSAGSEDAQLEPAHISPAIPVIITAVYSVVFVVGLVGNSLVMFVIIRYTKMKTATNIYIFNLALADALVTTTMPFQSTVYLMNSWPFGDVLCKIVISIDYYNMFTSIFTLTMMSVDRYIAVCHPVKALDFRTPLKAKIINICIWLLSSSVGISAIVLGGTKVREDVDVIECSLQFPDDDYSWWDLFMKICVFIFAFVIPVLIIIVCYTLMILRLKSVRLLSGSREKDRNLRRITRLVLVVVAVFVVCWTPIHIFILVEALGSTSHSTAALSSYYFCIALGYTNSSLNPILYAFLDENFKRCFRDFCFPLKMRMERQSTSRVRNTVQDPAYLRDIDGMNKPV
Data set [14] concerns the target Sigma non-opioid intracellular receptor 1 (Homo sapiens) (UniProt Q99720). In words: Displacement of [3H]Pentazocine from sigma1 receptor at 10 uM.
Data set [15] is described as follows: Metabolic stability in human liver microsomes assessed as compound remaining at 1 uM after 1 hr. It is filed as ADME, Microsome. The settings on record: read-out: Stability. Summed up: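 Compound at 1 μM incubated for 1 h with human or mouse liver microsomes; percent of parent remaining unchanged.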
In general terms: Liver microsomes are a subcellular fraction often used to study metabolism.

Data set [16] can be described thus: Inhibition of CYP1A up to 10 uM. It is filed as ADME. The gist of the method:
(§1)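 Percent inhibition of CYP isoforms (CYP1A, CYP2C9, CYP2C19, CYP2D6, CYP3A; CYP1A2 reported) with test compound at concentrations up to 10 μM.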

In a further data set the target is Cytochrome P450 2C9 (Homo sapiens, UniProt P11712). In words: Inhibition of CYP2C9 up to 10 uM. It is filed as ADME. Summed up: as §1
Cytochrome P450 2C9, sequence (P11712 whole entry): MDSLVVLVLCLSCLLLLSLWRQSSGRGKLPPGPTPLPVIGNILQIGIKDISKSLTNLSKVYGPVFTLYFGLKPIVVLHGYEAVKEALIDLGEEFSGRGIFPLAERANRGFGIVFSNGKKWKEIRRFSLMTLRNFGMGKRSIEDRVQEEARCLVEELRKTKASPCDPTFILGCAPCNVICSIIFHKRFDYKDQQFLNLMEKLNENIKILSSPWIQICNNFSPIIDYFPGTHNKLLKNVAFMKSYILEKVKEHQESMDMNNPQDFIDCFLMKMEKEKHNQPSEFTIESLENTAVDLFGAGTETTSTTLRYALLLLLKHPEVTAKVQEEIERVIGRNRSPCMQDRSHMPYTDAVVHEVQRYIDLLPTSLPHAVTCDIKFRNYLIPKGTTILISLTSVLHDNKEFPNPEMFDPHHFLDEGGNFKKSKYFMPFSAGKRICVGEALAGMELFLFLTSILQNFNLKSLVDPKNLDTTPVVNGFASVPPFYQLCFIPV
A short description of data set [17]: Displacement of [3H]Muscimol from GABA(A) at 10 uM.

Beta-2 adrenergic receptor (Homo sapiens), sequence (P07550 whole entry, looked up): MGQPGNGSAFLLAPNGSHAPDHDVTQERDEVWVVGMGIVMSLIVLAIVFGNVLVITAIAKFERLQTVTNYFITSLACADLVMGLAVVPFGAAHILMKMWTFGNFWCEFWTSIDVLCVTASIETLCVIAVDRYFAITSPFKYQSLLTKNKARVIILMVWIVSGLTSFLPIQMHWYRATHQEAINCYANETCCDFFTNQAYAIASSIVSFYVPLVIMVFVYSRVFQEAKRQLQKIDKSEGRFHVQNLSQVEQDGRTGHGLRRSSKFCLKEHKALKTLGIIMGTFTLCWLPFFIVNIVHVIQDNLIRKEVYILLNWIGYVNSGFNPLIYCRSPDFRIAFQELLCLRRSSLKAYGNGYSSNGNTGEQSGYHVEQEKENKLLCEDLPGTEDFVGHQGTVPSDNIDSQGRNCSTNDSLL
D(1A) dopamine receptor (Homo sapiens), sequence (P21728 whole entry): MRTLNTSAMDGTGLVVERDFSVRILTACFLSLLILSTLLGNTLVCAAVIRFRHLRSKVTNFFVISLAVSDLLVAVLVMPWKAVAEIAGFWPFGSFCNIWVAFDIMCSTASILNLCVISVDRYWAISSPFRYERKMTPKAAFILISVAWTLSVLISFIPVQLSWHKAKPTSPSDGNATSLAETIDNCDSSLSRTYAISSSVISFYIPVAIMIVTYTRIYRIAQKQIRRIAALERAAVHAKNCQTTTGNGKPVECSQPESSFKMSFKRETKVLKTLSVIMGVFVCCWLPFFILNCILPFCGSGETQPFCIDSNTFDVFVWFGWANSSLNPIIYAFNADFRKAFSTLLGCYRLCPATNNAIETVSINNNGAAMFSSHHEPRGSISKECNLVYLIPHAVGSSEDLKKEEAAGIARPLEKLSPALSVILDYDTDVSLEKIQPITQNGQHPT
Sigma non-opioid intracellular receptor 1 (Homo sapiens), sequence (Q99720 whole entry): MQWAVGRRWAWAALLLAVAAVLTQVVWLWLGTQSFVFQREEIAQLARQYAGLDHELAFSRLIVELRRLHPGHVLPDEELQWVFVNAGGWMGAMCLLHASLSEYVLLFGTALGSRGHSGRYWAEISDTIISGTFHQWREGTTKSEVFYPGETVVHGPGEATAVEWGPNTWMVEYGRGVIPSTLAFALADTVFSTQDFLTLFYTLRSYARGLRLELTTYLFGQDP
Delta-type opioid receptor (Homo sapiens), sequence (P41143 whole entry): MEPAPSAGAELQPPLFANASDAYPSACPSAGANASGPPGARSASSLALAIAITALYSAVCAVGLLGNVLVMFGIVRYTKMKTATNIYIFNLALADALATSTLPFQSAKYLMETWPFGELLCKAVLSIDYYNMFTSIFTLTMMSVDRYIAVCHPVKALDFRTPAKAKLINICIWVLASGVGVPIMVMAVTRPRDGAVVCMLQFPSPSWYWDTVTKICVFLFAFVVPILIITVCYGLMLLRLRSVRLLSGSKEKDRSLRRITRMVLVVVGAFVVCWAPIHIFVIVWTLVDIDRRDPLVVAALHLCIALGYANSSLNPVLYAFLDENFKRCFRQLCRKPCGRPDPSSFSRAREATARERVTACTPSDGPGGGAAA

`CNC(=O)OCC[C@H]1C[C@@H]1c1cncc(OC[C@@H]2CCN2)c1`: the Ki (commonly a dissociation constant, usually derived from enzyme kinetics or from competition with a known ligand) in data set [1] came out at 0.6 nM. For the same molecule, the Efficacy is 77% in [2] and 85% in data set [3]. The inhibition (commonly the change of the read-out against control, counted positive when it falls) in data set [4] is -2.6%; in data set [5], 2.1%; in data set [6], 0.7%; in data set [7] it was 17%; in data set [8] it was 42%; in data set [9], 22.1%. Moreover, the inhibition was 14.6% in data set [10]; 29.2% in data set [11]; -4.4% in [12]; 19.1% in data set [13]; 3.9% in [14]; -1.1% in data set [17]. Moreover, in [15], the remaining at 1 h, 1 µM was 98%. The “inhibition (INH)” value (in [16]; against Cytochrome P450 2C9) was “<= 25%” each time.
For the molecule `OCC[C@H]1C[C@@H]1c1cncc(OC[C@@H]2CCN2)c1`, in [1], the affinity, expressed as Ki, was 0.1 nM. Besides, the Efficacy in data set [2] amounted to 92%; in [3] it was 63%. The inhibition in data set [4] is 9.3%; in data set [5], 51.2%; in data set [6], -7.4%; in data set [7], 8.3%; in data set [8], 17.6%; in data set [9], -4.5%. The inhibition in data set [10] is 18.4%; in [11], -3.7%; in [12] it was 0.8%; in [13] it was 3.7%; in data set [14] it was 0.5%; in data set [17] it was -2.5%. Besides, in [15], the remaining at 1 h, 1 µM was found to be 80%. Also, the “inhibition (INH)” value (in data set [16]; against Cytochrome P450 2C9) was “<= 25%” each time.
The molecule `COCC[C@H]1C[C@@H]1c1cncc(OC[C@@H]2CCN2)c1` displayed an inhibition constant Ki in data set [1] of 0.1 nM. Moreover, the Efficacy in [2] turned out to be 60%; in [3], 71%. The inhibition in [4] is -1.8%; in [5], 90.3%; in [6], -1.8%; in data set [7], 15.8%; in [8] it was 30.6%; in [9], 3%. Also, the inhibition in [10] was 26.2%; in [11], 0.7%; in [12], -4.2%; in data set [13], 7.2%; in data set [14], 58.7%; in [17], 2%. Besides, the remaining at 1 h, 1 µM in data set [15] worked out at 84%. The “inhibition (INH)” value (in data set [16]; on Cytochrome P450 2C9) was “<= 25%” in each case.
